Lung fibro prol = antiproliferative effect on LL 47 fibroblasts – human, LL 47 cells, CellTiter-Glo luminescence, primary screen | viability, % at 10 µM | LL 47 human lung fibroblast viability, ATP luminescence; hits give low values | 85,000 tested, 1.1% active;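 active = viability at or below 50% in the single dose screen; inactive = viability above 50%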;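 also: compound exposure lasted 72 h before the ATP readout; 100% = median luminescence of untreated cell-only wells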
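Material: human lung fibroblast line LL 47, low passage; Evaluation: viability percentage against median untreated-cell control; Buffer or medium: 15% FBS in IMEM; Incubation: 72 h compound exposure at 37 °C after overnight plating; Dosing: 0.1% DMSO in all compound wells; Measured by: CellTiter-Glo luminescence.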
HCT116 bCat-KO = primary screen for growth suppressors in beta-catenin knockout HCT116 cells (colon tumor, human). HCT116 beta-catenin knockout viability, CellTiter-Glo, 60 h; hits give low values. viability, % at 10 µM. 140,000 tested, 1.5% active;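 active = viability at or under a set limit, the compound median less 4 SD, cut at about 6% in these data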;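 also: 0% = Hyamine 1622 control at 20 µM and 100% = untreated cell control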
H69AR growth 86K = proliferation blockers of H69AR lung cancer cells, primary screen, cell-based, human, 86K library. H69AR lung tumor viability, ATP luminescence, 72 h; hits give low values. viability, % at 10 µM. 85,000 tested, 6% active;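 active = viability at or below 40%; inactive = viability above 40%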;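 also: multidrug resistant small cell line overexpressing MRP-1 efflux transporter; 100% = mean luminescence of untreated control wells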
PTK2B oligo ant = antagonists of Pyk2 self-association, primary screen, Q293 cells, FERM NanoBiT luminescence, HTS. Protein-tyrosine kinase 2-beta (Homo sapiens), Q14289. hits give low values. z-score (the deposit names both 25 µM and 10 µM). 99,000 tested, 0.83% active;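 active = Z-score of -3 or lower, scaled per plate to the spread of control and sample wells; inactive = z-score above -3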;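 also: negative z-score means lost luminescence so less FERM oligomerization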
HUVEC inhibit = inhibitors of HUVEC proliferation, primary screen, cell-based, 384-well | CellTiter-Glo luminescence, 72 h; hits give low values | viability, % at 10 µM (by protocol) | 86,000 tested, 1.1% active;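 active = viability at or below 30%; inactive = viability above 30%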;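 also: 100% = median luminescence of DMSO-only cell control wells on each plate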
PTEN del growth = growth suppression of PTEN-null HCT116, primary screen, cell-based, CellTiter-Glo | AID 827, 2007 | viability, % at 10 µM | HCT116 PTEN-null viability, 60 h; hits give low values | 140,000 tested, 1.2% active;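 active = viability at or below a set limit, 4 SD under the median of all tested compounds, cut at about 3.7% in these data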;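 also: PTEN knockout HCT116 line with beta catenin targeted HCT116 as companion control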
Starred values were filed as active, the others as inactive; / = no result given. Shown is part of a subset that was picked to be rich in hits.

SMILES	Lung fibro prol	HCT116 bCat-KO	H69AR growth 86K	PTK2B oligo ant	HUVEC inhibit	PTEN del growth
c1ccc(CCN2CCN(c3ncnc4c3cnn4-c3ccccc3)CC2)cc1	97.7	85.8	34.3*	-0.91	59.5	80.0
COC(=O)COc1ccc(S(=O)(=O)Nc2ccc3c(c2)OCO3)cc1Cl	44.2*	93.2	103.5	-0.06	2.3*	98.8
O=C(NCCc1c[nH]c2ccccc12)c1ccc(S(=O)(=O)NCc2ccco2)cc1	96.1	70.4	39.4*	0.61	70.4	73.6
COc1cccc(Oc2cn[nH]c2-c2ccc(O)cc2O)c1	87.1	93.9	73.2	-2.49	83.8	92.5
O=C(Nc1cccc(C(F)(F)F)c1)C12CC3CC(CC(C3)C1)C2	98.2	0.9*	79.0	0.14	88.2	1.0*
COc1ccc(-c2[nH]c(-c3ccccc3)nc2SCC(=O)NCc2ccco2)cc1OC	91.0	87.0	76.2	/	85.9	84.2
CCCNC(=S)N(Cc1ccccc1)Cc1nc2ccccc2c(=O)[nH]1	/	83.1	/	-0.71	/	96.4
c1ccc(-c2ccc(-c3nc(-c4ccccn4)no3)cc2)cc1	42.4*	55.1	34.1*	-1.66	43.5	56.0
Cc1ccc(C2=NNC(c3ccc(Cl)cc3)=Nc3ccccc32)o1	/	73.0	/	/	/	76.4
CC(/C=C1\N=C(SCc2ccccc2)SC1=O)=C\c1ccccc1	/	91.5	/	1.56	/	92.9
CCCCOC(=O)CCn1c(=S)oc2ccccc21	104.5	104.0	87.1	0.75	96.5	91.9
OC(COc1cccc2ccccc12)CN1CCCC1 (stereo unspecified)	94.0	94.9	96.4	-0.98	92.7	102.3
O=C(COC(=O)c1ncc(Cl)c(Cl)c1Cl)c1ccc(Cl)s1	/	79.8	/	/	/	93.0
CN1CCN(c2cc(-c3ccccc3)nc3cc(-c4ccc(F)cc4)nn23)CC1	/	3.8*	/	-0.46	/	1.3*
CCn1cc(C(=O)Nc2nncs2)c(=O)c2cc(F)c(N3CCN(C(=O)c4ccco4)CC3)cc21	105.5	/	71.7	/	80.2	/
O=C(NNC(=O)c1ccc(SCC2CCCO2)c([N+](=O)[O-])c1)c1ccc(Cl)c([N+](=O)[O-])c1 (stereo unspecified)	63.0	76.5	6.1*	0.13	64.3	81.9
CCOC(=O)C1CCN(Cc2ccc(O)c3ncccc23)CC1	78.8	3.0*	1.1*	0.1	80.1	1.9*
O=C(Nc1ccccc1NC(=O)c1c(F)c(F)c(F)c(F)c1F)c1c(F)c(F)c(F)c(F)c1F	92.9	2.4*	100.6	-0.41	75.8	2.6*
COCCNC(=O)c1cc2c(-c3ccc(Cl)cc3)nn(C)c2s1	73.5	61.1	67.4	/	68.0	61.9
Cc1cc(C)cc(NS(=O)(=O)c2ccc3c(c2)c(=O)n(C)c(=O)n3C)c1	33.6*	46.5	83.1	-1.85	33.5	39.4
Cc1ccc(OC(F)F)c(NC(=O)Nc2cccc(C(F)(F)F)c2)c1	35.4*	22.7	2.4*	-2.2	43.4	17.4
Cc1ccc(Cl)cc1NC(=O)Cn1cccc1	116.2	93.8	84.4	-0.42	105.2	92.2
O=C(CSc1nnc(-c2ccccc2NC(=O)c2ccccc2)o1)OC1CCCCC1	103.7	/	52.0	0.68	85.3	/
Cc1ccc(NC(=S)N(Cc2cccs2)Cc2cc3cccc(C)c3[nH]c2=O)cc1	/	77.2	/	/	/	75.2
CC(=O)Nc1nc(C)nc(-c2ccccc2OC(C)=O)n1	104.7	96.2	103.3	-0.06	99.5	90.3
SMILES	Lung fibro prol	HCT116 bCat-KO	H69AR growth 86K	PTK2B oligo ant	HUVEC inhibit	PTEN del growth
Cn1c(=O)c2c(nc(NCc3ccco3)n2C/C=C/c2ccccc2)n(C)c1=O	96.8	45.2	70.6	-3.04*	63.7	41.9
CCCCOc1ccccc1NC(=O)CC1Nc2ccccc2NC1=O (stereo unspecified)	97.7	/	40.0*	-1.41	86.3	/
c1ccc(-c2noc(-c3cccc4ccccc34)n2)nc1	89.2	73.3	37.9*	-1.43	81.8	77.0
COc1ccc(C(=O)C(CN2CCOCC2)c2ccccc2)cc1 (stereo unspecified)	11.0*	3.4*	0.5*	-1.65	71.4	1.6*
Cc1csc(SCC(=O)Nc2sc3c(c2C#N)CCC3)n1	93.6	48.2	31.6*	0.85	78.3	46.6
O=C(c1ccccn1)c1cc2ccccc2n1S(=O)(=O)c1ccccc1	/	92.7	/	/	/	86.9
O=C(CCN1CCN(c2ccccc2F)CC1)c1ccc(Br)cc1	85.7	72.7	7.7*	0.48	69.6	61.5
CCCCCCc1cc2cc(S(=O)(=O)c3ccc(F)cc3)c(=O)oc2cc1O	/	92.7	/	/	/	81.7
CCOC(=O)COc1ccc(S(=O)(=O)Nc2cccc(SC)c2)cc1	47.0*	92.1	105.5	0.87	13.7*	87.0
COc1ccc2cc(-c3cc(C(=O)OCC(=O)NC4CCS(=O)(=O)C4)c4ccccc4n3)ccc2c1 (stereo unspecified)	/	67.7	/	/	/	62.0
Cc1ccccc1N1C(=O)CN(Cc2sccc2C)C1=S	/	80.8	/	/	/	84.0
Cc1cccc(NC(=O)c2ccc([N+](=O)[O-])o2)n1	/	3.3*	/	0.47	/	2.5*
CCC(Sc1nc2c(c(=O)n1CC)SC(C)C2)C(=O)OC (stereo unspecified)	103.6	111.9	88.2	/	102.4	99.2
COc1ccc(-n2ncc3c(NCCCN4CCOCC4)ncnc32)cc1	101.5	106.9	87.6	-0.45	93.0	104.5
COc1ccc2[nH]c(C)c(CCNC(=S)Nc3cccc(C)c3)c2c1	/	56.4	/	/	/	68.5
O=C(c1ccccc1)c1nn(-c2ccc(Cl)cc2)c(=O)cc1C(F)(F)F	/	2.2*	/	-0.45	/	1.7*
CC(C)(C)c1nnc2sc(SCC(=O)c3cccs3)nn2c1=O	84.0	77.5	14.4*	0.79	68.6	92.8
CCN1CCN(c2ncnc3c2cnn3-c2ccccc2)CC1	102.5	88.4	87.9	/	98.1	100.3
COc1ccc2[nH]c(=O)c(CN(C)C(=O)COc3ccccc3)cc2c1	108.5	91.3	85.0	-0.52	94.3	97.0
COc1ccc(NC(=O)CSc2nc3ccccc3c(=O)n2CCCN2CCCCC2)c(OC)c1	82.8	2.6*	65.7	0.56	78.5	3.1*
CCOC(=O)c1c(C)c(C(=O)Nc2ccc3c(c2)OCO3)c(C)n1C	97.4	79.0	83.7	0.11	87.1	92.1

Screening data (PubChem)
